pEC50: −log10 of the molar value. ≈ marks a conversion by molar mass, not a printed value.
Tests used:
[1] = Selectivity index, ratio of CC50 for human HepG2 cells to EC50 for antileishmanial activity against Leishmania donovani MHOM/IN/00/DEVI promastigotes; type: toxicity; conditions: read-out: Ratio CC50/EC50
[2] = system: Trypanosoma brucei brucei; assay: Antitrypanosomal activity against blood stream form of wild type Trypanosoma brucei brucei S427 trypomastigotes assessed as inhibition of parasite growth; type: functional, organism-based
Method in brief: (§1)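 Bloodstream-form single marker S427 (T7RPOL TETR NEO) grown at 37 °C in HMI9-T with 2.5 µg/mL G418. The NTR1-overexpressing line is additionally kept in 2.5 µg/mL phleomycin and induced with 1 µg/mL tetracycline 48 h before testing.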

[3] = Toxicity in Swiss mouse assessed as lesions on heart at 100 mg/kg, po administered once daily for 5 days; type: organism-based; conditions: in vivo, 120 h, time 5 day
Method in brief: (§2)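 Four mice received compound at 100 mg/kg by oral gavage once daily for 5 days, followed by a follow-up period.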

[4] = Thermodynamic solubility of the compound in phosphate buffer at pH 7.4 incubated for 24 hrs under shaking condition by shake flask method; type: physicochemical; conditions: read-out: Therm_solubility
Method in brief: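 The miniaturized shake-flask method used 20 mM DMSO stock diluted into phosphate buffer at pH 7.4 (n = 4). Tubes were shaken 24 h at room temperature and centrifuged. Supernatant was mixed 1:1 with acetonitrile and quantified by UV, with calibration at 370 nm.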

[5] = AUC (0 to infinity) in Swiss mouse at 100 mg/kg, po by LC-MS/MS analysis; type: ADME, organism-based; set-up: time infinity, route oral, dose 100 mg/kg; conditions: in vivo
Method in brief: (§3)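 Mice were given oral doses of 100 mg/kg. Plasma Cmax, Tmax, half-life, AUC0-inf and clearance were derived from this.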

[6] = Toxicity in Swiss mouse assessed as lesions on lung at 100 mg/kg, po administered once daily for 5 days; type: organism-based; conditions: in vivo, 120 h, time 5 day; method in brief: as §2
[7] = Permeability of the compound in pH 7.4 Prisma HT buffer at 100 uM incubated for 4 hrs by PAMPA-BBB assay method
HepG2 = assay: Genotoxicity in human HepG2 cells assessed as induction of DNA damage at 5 to 20 uM incubated for 2 to 72 hrs by alkaline comet assay; type: toxicity, cell-based; conditions: hepg2, 20 µM, dose lower 5 µM, time lower 2 hrs, dose upper 20 µM, time upper 72 hrs
Method in brief: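 HepG2 cells were exposed to 5, 10 and 20 µM compound for 2, 24 or 72 h. Methyl methanesulfonate was the positive control, and read-out was % DNA in tail.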

[8] = system: Trypanosoma brucei brucei; assay: Antitrypanosomal activity against blood stream form of Trypanosoma brucei brucei S427 trypomastigotes overexpressing NTR1 assessed as inhibition of parasite growth; type: functional, organism-based; method in brief: as §1
[9] = Electrochemical behavior of the compound assessed as redox potential corrected toward normal hydrogen electrode by cyclic voltammetry
[10] = Cytotoxicity against human HepG2 cells assessed as reduction in cell viability after 72 hrs by MTT assay; type: cell-based
Method in brief: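 MTT was applied at 0.5 mg/mL for 2 h, formazan was dissolved in DMSO, and absorbance read at 570 nm with a 630 nm reference. Doxorubicin was the positive control. CC50 was taken from the dose-response curve, as the mean of three experiments.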

[11] = Toxicity in Swiss mouse assessed as lesions on liver at 100 mg/kg, po administered once daily for 5 days; type: organism-based; conditions: in vivo, 120 h, time 5 day; method in brief: as §2
Leishmania infantum = assay: Antileishmanial activity against Leishmania infantum MHOM/MA/67/ITMAP-263 axenic amastigotes assessed as inhibition of parasitic metabolic activity incubated for 48 hrs by steady Glow reagent based luminescence assay; type: functional, organism-based; conditions: MHOM/MA/67/ITMAP-263, 48 h
Method in brief: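 Luciferase-expressing promastigotes were acidified (pH 5.4, 24 h, 24 °C) and then held 24 h at 37 °C to give axenic amastigotes. These were used at 2×10⁶/mL with compound (DMSO <0.5%), in duplicate, for 48 h at 37 °C. Luciferase luminescence was read. EC50 came from non-linear regression, as the mean of three independent experiments.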

[12] = Selectivity index, ratio of CC50 for human HepG2 cells to EC50 for Trypanosoma brucei brucei trypomastigotes AnTat 1.9; type: toxicity; conditions: read-out: Ratio CC50/EC50
[13] = Toxicity in Swiss mouse assessed as lesions on kidney at 100 mg/kg, po administered once daily for 5 days; type: organism-based; conditions: in vivo, 120 h, time 5 day; method in brief: as §2
[14] = Toxicity in Swiss mouse assessed as lesions on brain at 100 mg/kg, po administered once daily for 5 days; type: organism-based; conditions: in vivo, 120 h, time 5 day; method in brief: as §2
[15] = Tmax in Swiss mouse at 100 mg/kg, po by LC-MS/MS analysis; type: ADME, organism-based; conditions: in vivo; method in brief: as §3
[16] = Aqueous solubility of compound; type: physicochemical; conditions: buffer
Albumin = Albumin (Homo sapiens, UniProt P02768); assay: Binding affinity to human albumin incubated for 4 hrs by LC-MS analysis; type: ADME; conditions: read-out: PB (converted)
Chain of Albumin (P02768 whole entry): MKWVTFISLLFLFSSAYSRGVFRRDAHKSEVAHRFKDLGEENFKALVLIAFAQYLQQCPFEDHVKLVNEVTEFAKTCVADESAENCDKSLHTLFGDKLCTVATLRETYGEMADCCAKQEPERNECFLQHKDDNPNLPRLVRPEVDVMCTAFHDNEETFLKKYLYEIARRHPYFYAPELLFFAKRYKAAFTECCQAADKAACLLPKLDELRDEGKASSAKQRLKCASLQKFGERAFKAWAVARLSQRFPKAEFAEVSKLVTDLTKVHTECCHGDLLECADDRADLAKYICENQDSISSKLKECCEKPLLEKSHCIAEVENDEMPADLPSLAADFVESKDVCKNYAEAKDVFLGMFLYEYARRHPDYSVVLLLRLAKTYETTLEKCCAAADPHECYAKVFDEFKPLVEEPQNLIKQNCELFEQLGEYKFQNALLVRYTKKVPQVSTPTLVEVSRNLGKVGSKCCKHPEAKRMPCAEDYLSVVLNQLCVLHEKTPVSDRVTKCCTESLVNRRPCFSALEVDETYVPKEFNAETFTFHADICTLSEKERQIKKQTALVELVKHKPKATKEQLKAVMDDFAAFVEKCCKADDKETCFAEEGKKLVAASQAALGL

[17] = Half life in Swiss mouse at 100 mg/kg, po by LC-MS/MS analysis; type: ADME, organism-based; conditions: in vivo; method in brief: as §3
[18] = system: Trypanosoma brucei brucei; assay: Antitrypanosomal activity against bloodstream form Trypanosoma brucei brucei AnTat 1.9 trypomastigotes assessed as reduction in parasite viability incubated for 69 hrs by Alamar Blue dye based assay; type: functional, organism-based; conditions: AnTat 1.9, 69 h
Method in brief: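 BSF parasites were cultured in MEM/Baltz medium with 20% heat-inactivated horse serum, mercaptoethanol, L-cysteine and bathocuproine, at 37 °C and 5% CO₂. Cells were seeded at 2000 parasites/100 µL with compound from DMSO, in duplicate, for 69 h. Alamar Blue was added for 5 h and fluorescence read (ex 530/em 590 nm). EC50 came from non-linear regression over three independent experiments.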

[19] = Selectivity index, ratio of CC50 for human HepG2 cells to EC50 for antileishmanial activity against Leishmania infantum MHOM/MA/67/ITMAP-263 axenic amastigotes; type: toxicity; conditions: read-out: Ratio CC50/EC50
Leishmania donovani = assay: Antileishmanial activity against Leishmania donovani MHOM/IN/00/DEVI promastigotes assessed as inhibition of parasitic metabolic activity measured after 72 hrs by MTT assay; type: functional, organism-based
Method in brief: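 Log-phase promastigotes at 10⁶/mL were grown in Schneider's medium with 20% FCS at 27 °C. Compound was added from DMSO stock (final <0.5% v/v), in duplicate, for 72 h. Metabolic activity was read by MTT (4 h, 27 °C) and absorbance at 570 nm. EC50 came from non-linear dose-response regression, as the mean of ≥3 independent experiments.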

[20] = Cmax in Swiss mouse at 100 mg/kg, po by LC-MS/MS analysis; type: ADME, organism-based; set-up: route oral, dose 100 mg/kg; conditions: in vivo; method in brief: as §3
[21] = system: Trypanosoma brucei brucei; assay: Potency index, ratio of nifurtimox EC50 to compound EC50 for antitrypanosomal activity against blood stream form of wild type Trypanosoma brucei brucei S427 trypomastigotes; type: functional
CHO-K1 = assay: Genotoxicity in CHOK1 cells assessed as increase in micronucleated cells at 0.01 to 0.5 mM in presence or absence of S9 fraction measured after 3 hrs by Giemsa staining based micronucleus assay; type: toxicity, cell-based, Cricetulus griseus; conditions: chinese hamster, cho-k1, 3 h, 500 µM, dose 0.01-0.5 mM
Method in brief: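 CHO-K1 cells in McCoy's 5A were exposed 3 h to 0.01–0.5 mM compound, with or without 10% S9 mix, in duplicate. Cells then received cytochalasin B (3 µg/mL) for 21 h and were methanol-fixed and Giemsa-stained. Micronuclei were scored in 1000 binucleated cells per well, and CBPI and cytostasis were also determined. A χ² test was run against the negative control.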

[22] = Toxicity in orally dosed Swiss mouse administered once daily for 5 days; type: organism-based; conditions: in vivo, po, time 5 day; method in brief: as §2
[23] = system: Trypanosoma brucei brucei; assay: Selectivity index, ratio of EC50 for antitrypanosomal activity against blood stream form of wild type Trypanosoma brucei brucei S427 trypomastigotes to EC50 for antitrypanosomal activity against blood stream form of Trypanosoma brucei brucei S427 trypomastigotes overexpressing NTR1; type: functional
[24] = Microsomal stability in CD-1 mouse liver microsomes assessed as half life in presence of NADP measured up to 40 mins by LC-MS analysis; type: ADME, Microsome
Method in brief: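 Compound was incubated in duplicate with female CD-1 mouse microsomes at 37 °C in 50 mM phosphate, pH 7.4. An NADP-regenerating system was present (MgCl₂ 5 mM, NADP 1 mM, G6PDH 0.4 U/mL, G6P 5 mM).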

[25] = Clearance in Swiss mouse at 100 mg/kg, po by LC-MS/MS analysis; type: ADME, organism-based; conditions: in vivo; method in brief: as §3

Structure (SMILES): CS(=O)(=O)Cc1nc2c(Br)cc(Cl)cn2c1[N+](=O)[O-]
- selectivity ratio [1]: 7.9
- pEC50 [2]: 7.19
- Activity [3]: Non-Toxic
- solubility thermodynamic at 24 h [4]: 25.8 µM (≈ 9.51 µg/mL)
- AUC(0-inf) [5]: 7060 ng·h/mL
- Activity [6]: Non-Toxic
- Papp at 4 h, 100 µM [7]: 8.42 ×10⁻⁶ cm/s
- Activity (HepG2): Non-Toxic
- pEC50 [8]: 7.80
- Activity [9]: -0.6 V
- CC50 at 72 h [10]: 45000 nM
- Activity [11]: Non-Toxic
- pEC50 (Leishmania infantum): < 4.60
- selectivity ratio [12]: 2650
- Activity [13]: Non-Toxic
- Activity [14]: Non-Toxic
- Tmax [15]: 5 h
- solubility [16]: Soluble
- fraction unbound at 4 h (Albumin): 0.231
- half-life [17]: 7.7 h
- pEC50 [18]: 7.77
- selectivity ratio [19]: < 1.8
- pEC50 (Leishmania donovani): 5.24
- Cmax [20]: 741 ng/mL
- Ratio EC50 [21]: 30
- Activity (CHO-K1): Non-Toxic
- NOAEL at 120 h [22]: 100 mg/kg/day
- Ratio EC50 [23]: 4
- half-life [24]: > 0.667 h
- CL/F [25]: 0.0085 mL/min
